{"source": "paper PMC5879491", "about": "(Journal of the American Chemical Society, 2018)", "key": {"H3R [1]": {"target": "T1, H3R (Homo sapiens, UniProt Q9Y5N1)", "T1 sequence (Q9Y5N1 whole entry)": "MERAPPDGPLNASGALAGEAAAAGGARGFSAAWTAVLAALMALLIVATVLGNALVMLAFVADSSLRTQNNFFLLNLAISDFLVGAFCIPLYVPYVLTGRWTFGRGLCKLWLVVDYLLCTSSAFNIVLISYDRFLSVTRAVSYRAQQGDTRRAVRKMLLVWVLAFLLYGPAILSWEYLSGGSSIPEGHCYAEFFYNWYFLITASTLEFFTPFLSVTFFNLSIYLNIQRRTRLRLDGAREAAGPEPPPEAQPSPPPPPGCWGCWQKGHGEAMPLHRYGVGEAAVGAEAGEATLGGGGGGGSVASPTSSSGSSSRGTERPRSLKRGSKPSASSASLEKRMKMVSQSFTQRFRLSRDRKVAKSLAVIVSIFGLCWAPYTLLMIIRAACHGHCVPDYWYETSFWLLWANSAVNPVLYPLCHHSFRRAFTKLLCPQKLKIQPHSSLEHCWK", "assay": "Two-electrode voltage clamp", "type": "cell-based"}, "H3R [2]": {"target": "T1, H3R", "type": "binding", "details": "for effect of illumination of compound solution at 360 ± 20 nm on affinity: data not shown", "in_short": "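A 1 mM stock of test compound was either illuminated at 360 ± 20 nm to PSS (checked by LC–MS) or kept dark; all later handling was in darkness. Competition ran at 10^-5 to 10^-12 M against 1.6 nM [3H]-Nα-methylhistamine. Membranes were homogenates of HEK293T cells PEI-transfected 48 h with human H3R (445 isoform). Incubation was 2 h at 25 °C in 50 mM Tris–HCl pH 7.4, followed by GF/C filtration and scintillation counting. Ki was obtained by Cheng–Prusoff; the shift was pKi cis minus pKi trans.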"}, "hH4R": {"target": "hH4R (Homo sapiens, UniProt Q9H3N8)", "sequence (Q9H3N8 whole entry)": "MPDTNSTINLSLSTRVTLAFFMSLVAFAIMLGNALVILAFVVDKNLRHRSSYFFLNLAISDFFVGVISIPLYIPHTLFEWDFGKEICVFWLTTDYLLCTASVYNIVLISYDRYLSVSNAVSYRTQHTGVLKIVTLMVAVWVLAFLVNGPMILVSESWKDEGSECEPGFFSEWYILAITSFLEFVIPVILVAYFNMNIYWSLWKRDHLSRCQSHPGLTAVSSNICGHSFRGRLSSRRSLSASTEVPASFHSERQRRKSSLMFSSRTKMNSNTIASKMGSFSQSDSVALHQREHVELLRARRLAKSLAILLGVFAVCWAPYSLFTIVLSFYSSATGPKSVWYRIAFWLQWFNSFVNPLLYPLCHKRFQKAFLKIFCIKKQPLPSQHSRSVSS", "assay": "H4R radioligand binding"}, "hH2R": {"target": "hH2R (Homo sapiens, UniProt P25021)", "sequence (P25021 whole entry)": "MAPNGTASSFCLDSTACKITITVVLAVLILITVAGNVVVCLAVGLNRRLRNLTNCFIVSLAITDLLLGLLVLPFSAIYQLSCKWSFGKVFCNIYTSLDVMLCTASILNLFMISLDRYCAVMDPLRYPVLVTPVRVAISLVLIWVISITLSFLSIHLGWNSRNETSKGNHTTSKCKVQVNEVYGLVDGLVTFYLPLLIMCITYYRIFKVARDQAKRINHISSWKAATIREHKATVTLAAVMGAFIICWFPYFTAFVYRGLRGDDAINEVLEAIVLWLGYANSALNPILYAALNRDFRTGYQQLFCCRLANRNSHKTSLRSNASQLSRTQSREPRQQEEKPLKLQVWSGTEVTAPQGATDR", "assay": "H2R radioligand binding"}, "[3]": {"assay": "Real-time photoisomerization rate by UV-vis under perpendicular illumination", "type": "physicochemical", "details": "25 μM in 50 mM Tris-HCl pH 7.4 + 1% DMSO-d6", "in_short": "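Real-time kinetics: test compound at 25 μM in 50 mM Tris–HCl pH 7.4 with 1% DMSO-d6. Illumination alternated between 360 ± 20 nm and 434 ± 9 nm, delivered perpendicular to the spectrometer beam. Spectra were taken at 1 s intervals, with absorbance followed at 344 or 319 nm depending on compound. Photoisomerization half-lives came from fits to the absorbance data.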"}, "[4]": {"assay": "Photostability and fatigue resistance under prolonged or repeated illumination", "type": "physicochemical"}}}
{"molecule": "NC(=NCc1ccc(Cl)cc1)SCCCc1cnc[nH]1", "note": "[clobenpropit]", "values": [{"measurement": "inhibition of GIRK channel activation by histamine (1 μM)", "setting": "H3R [1]; simultaneous superfusion, 1 μM", "value": "fully inhibited"}]}
{"molecule": "NCCc1c[nH]cn1", "note": "[Histamine]", "values": [{"measurement": "effect of illumination of compound solution at 360 ± 20 nm on affinity", "setting": "H3R [2]", "value": "not affected"}]}
{"molecule": "O=C(c1ccc2cc(OCCCN3CCCCC3)ccc2c1)N1CCCC1", "note": "[Compound 1]", "values": [{"measurement": "effect of illumination of compound solution at 360 ± 20 nm on affinity", "setting": "H3R [2]", "value": "not affected"}]}
{"molecule": "pertussis toxin", "values": [{"measurement": "inhibition of GIRK channel activation by histamine (1 μM)", "setting": "H3R [1]; pretreating the oocytes, 1.37 ng/oocyte", "value": "fully inhibited"}]}
{"molecule": "O=C(c1cccc(/N=N/c2cccc(OCCCN3CCCCC3)c2)c1)N1CCCC1", "note": "[Compound 28]", "values": [{"measurement": "affinity for H4R", "setting": "hH4R", "value": "no measurable affinity"}, {"measurement": "increase in H3R binding affinity upon photoisomerization", "setting": "H3R [2]; illumination at 360 nm, PSS cis vs trans, listed as VUF14738", "value": "over 10 fold"}, {"measurement": "change in current upon superfusion of compound only", "setting": "H3R [1]; noninjected and H3R-GIRK expressing oocytes", "value": "did not result in changes in current"}, {"measurement": "affinity for H2R", "setting": "hH2R", "value": "no measurable affinity"}, {"measurement": "photoisomerization half-life", "setting": "[3]; illumination 360 ± 20 nm", "value": "16 ± 0.9", "unit": "s"}, {"measurement": "photoisomerization half-life", "setting": "[3]; illumination 434 ± 9 nm", "value": "11 ± 0.3", "unit": "s"}, {"measurement": "photodegradation (1H NMR and LC-MS)", "setting": "[4]; 48 h illumination at 360 ± 20 nm, 0.77 mW/mm^2", "value": "no apparent photodegradation"}, {"measurement": "resistance to fatigue / photobleaching", "setting": "[4]; over 1000 isomerization cycles, 360 ± 20 and 434 ± 9 nm, 20 s intervals", "value": "highly resistant to photobleaching"}]}
